Fibroblast inh = antiproliferative effect on LL 47 fibroblasts – human, LL 47 cells, CellTiter-Glo luminescence, primary screen; AID 719, 2007; 1.1% of 85,000 active; LL 47 human lung fibroblast viability, ATP luminescence; stronger effect = lower value; viability, % at 10 µM;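 active means viability at or below 50% in the single dose screen; inactive means viability above 50%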;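 further: compound exposure lasted 72 h before the ATP readout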
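material = human LL 47 lung fibroblast cells | dosing = compounds added from tenfold dosing solution, 0.1% DMSO final | timing = overnight cell rest, 72 h compound treatment at 37 °C | measured by = CellTiter-Glo luminescence measuring cellular ATP | evaluation = % viability versus median cells-only luminescence | control set = cell-only wells, no compound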
Ecoli tolC = growth inhibitors of E. coli tolC mutant, primary screen, strain BW25113 ΔtolC::kan, 384-well | 2.2% of 65,000 active | growth inhibition, % at 10 µM (by protocol) | OD615 | AID 573, 2007;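 active means growth inhibition at or above a cutoff equal to the mean over every tested compound plus 3 SD, cut at about 60% in these data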;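 further: growth measured after 20 h incubation at 37 °C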
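Doses: one dose of 10 µM final / Material: E. coli BW25113 ΔtolC::kan, tolC deletion mutant strain / Buffer or medium: LB with kanamycin 50 µg/mL / Evaluation: percent growth inhibition / Detection: optical density read at 615 nm / Incubation: 37 °C, 20 h exposure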
H69AR inhibit = proliferation blockers of H69AR lung cancer cells, primary screen, cell-based, human, 86K library | H69AR lung tumor viability, ATP luminescence, 72 h; stronger effect = lower value | viability, % at 10 µM | 6% of 85,000 active | AID 598, 2007;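 active means viability at or below 40%; inactive means viability above 40%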;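 further: multidrug resistant small cell line overexpressing MRP-1 efflux transporter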
Jurkat viability = cytotoxicity toward Jurkat T cells, primary screen, cytotoxicity control, cell-based, Jurkat E6.1, 60K MLSMR library | inhibition, % at 4 µM | 1.2% of 56,000 active | AID 463, 2006 | Jurkat E6.1 viability, ATP luminescence, 48 h;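 active means inhibition above the mean inhibition of all tested compounds plus 3 SD, cut at about 28% in these data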
E coli WT exp = growth inhibitors of wild-type E. coli, primary screen, strain BW25113, expanded library, OD600 | OD600 absorbance | growth inhibition, % at 100 µM | 0.15% of 98,000 active;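 active means growth inhibition above about 50% at one test dose, limit read from the data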;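 further: growth measured after 20 h incubation at 37 °C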
HUVEC prolif 384 = inhibitors of HUVEC proliferation, primary screen, cell-based, 384-well; viability, % at 10 µM (by protocol); CellTiter-Glo luminescence, 72 h; stronger effect = lower value; 1.1% of 86,000 active;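 active means viability at or below 30%; inactive means viability above 30%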
Large screens that a line does not name were inactive. Sampled rows, rich in hits. Any-hit rate of the full collection: about 6.4%.

COc1cccc(CNCCNC(=O)c2nonc2N)c1	none (no result: Ecoli tolC, Jurkat viability)
CCOc1cccc(-c2nc(C(N)=O)c3[nH]c(=O)n(-c4cccc(Cl)c4)c3n2)c1O	none (no result: Fibroblast inh, H69AR inhibit, HUVEC prolif 384)
CC(C)C(=O)N1CCN(c2ccc(NC(=O)c3ccc4c(c3)OCCO4)cc2Cl)CC1	Fibroblast inh 19, H69AR inhibit 6.2, HUVEC prolif 384 3.2 (no result: Ecoli tolC, Jurkat viability)
CCOc1cc(C)c(Cl)cc1S(=O)(=O)NCc1ccc2c(c1)OCO2	H69AR inhibit 22
CCCc1nc2c(sc3nc4c(cc32)COC(C)(C)C4)c(=O)n1Cc1ccco1	none (no result: H69AR inhibit)
Cc1ccc(-c2cc(-c3ccc(F)cc3)nc(N)c2C#N)o1	H69AR inhibit 14
COc1cc(C)nc(N2CCCC(C(=O)Nc3cccc(Cl)c3Cl)C2)n1 (centres undefined)	H69AR inhibit 11.0 (no result: Jurkat viability)
Cc1ccc(/C(=N\O)c2oc3c(C)c4oc(=O)cc(C)c4cc3c2C)cc1	none (no result: Ecoli tolC, Jurkat viability, E coli WT exp)
COC(=O)c1ccccc1NC(=O)c1ccc(-c2ccccc2F)o1	H69AR inhibit 13
COc1ccc(C(=O)c2ccc(N(C)C)cc2)c2ccccc12	H69AR inhibit 27 (no result: Ecoli tolC, Jurkat viability, E coli WT exp)
CC(C)Cn1c(=O)c(C(=O)Nc2cnccn2)c(O)c2ccccc21	Ecoli tolC 100
COc1ccccc1NC(=O)C1CCCN(c2nc(C)cc(C)n2)C1 (centres undefined)	none (no result: Ecoli tolC, Jurkat viability, E coli WT exp)
CCC1(C)OCC(Cn2c3ccccc3c3ccccc32)O1 (centres undefined)	H69AR inhibit 25 (no result: Ecoli tolC, Jurkat viability, E coli WT exp)
COc1cc(-c2nnc(-c3ccco3)o2)ccc1OCc1ccccc1	Ecoli tolC 96
CCOc1ccc2c(c1)-c1c(ssc1=S)C(C)(C)N2C	H69AR inhibit 32 (no result: Ecoli tolC, Jurkat viability)
CC(C)c1nnc(SCC(=O)NCCC2=CCCCC2)n1N	none (no result: Ecoli tolC, Jurkat viability)
NC(=O)c1ccccc1O	none (no result: Ecoli tolC, Jurkat viability, E coli WT exp)
CCNC(=S)NNC(=O)c1cccs1	none (no result: Fibroblast inh, Ecoli tolC, H69AR inhibit, Jurkat viability, HUVEC prolif 384)
COCCCn1c(N)c(-c2nc3ccccc3n2C)c2nc3ccccc3nc21	none (no result: Ecoli tolC, Jurkat viability)
COCc1cc(=O)[nH]c(Nc2nc(C)c3ccc(C)cc3n2)n1	none (no result: Fibroblast inh, H69AR inhibit, E coli WT exp, HUVEC prolif 384)
Cc1ccc2c(C)nc(Nc3nc(CSc4nnnn4-c4ccccc4)cc(=O)[nH]3)nc2c1	H69AR inhibit 35
CC(C)CC(=O)n1sc(NC(=O)c2ccccc2)nc1=O	none (no result: Fibroblast inh, Ecoli tolC, H69AR inhibit, Jurkat viability, HUVEC prolif 384)
O=[N+]([O-])c1ccc(N=Nc2ccc(O)cc2O)cc1	Fibroblast inh 40, H69AR inhibit 3.2, HUVEC prolif 384 18 (no result: Ecoli tolC, Jurkat viability)
Cc1cc(C(=O)NNC(=S)NC(=O)/C=C/c2ccccc2Cl)n[nH]1	H69AR inhibit 36.0 (no result: Ecoli tolC, Jurkat viability)
COCn1c(COc2ccc3ccccc3c2)nc2ccccc21	none (no result: Ecoli tolC, Jurkat viability, E coli WT exp)
COc1ccc(-c2nc3ccccc3s2)cc1O	none
OC(c1ccccc1)c1nc2ccccc2s1 (centres undefined)	none
N#CC1=C(N)Oc2n[nH]c(-c3cccs3)c2C1C1C=CCCC1 (centres undefined)	none (no result: Ecoli tolC, Jurkat viability)
N#Cc1c(NC(=O)CSc2n[nH]c(Cc3ccccc3)n2)oc(-c2ccccc2)c1-c1ccccc1	Ecoli tolC 63.8
COc1ccc(S(=O)(=O)Nc2ccc(O)c3ccccc23)cc1	H69AR inhibit 1.8, HUVEC prolif 384 2.3 (no result: E coli WT exp)
c1ccc2c(c1)N1CCN=C1N2CCN1CCCCC1	none
CCCN1C(=O)C(O)(CC(=O)c2cccc(OC)c2)c2ccccc21 (centres undefined)	H69AR inhibit 28
CC1Cc2ccccc2N1C(=O)COC(=O)Cn1nnc(-c2ccccc2)n1 (centres undefined)	H69AR inhibit 21.6
CCC(Sc1nc2sc(C(=O)OC)c(C)c2c(=O)n1N)C(=O)N(CC)CC (centres undefined)	H69AR inhibit 19 (no result: Ecoli tolC, Jurkat viability)
CC(=O)N1CCN(c2ccc(NC(=O)c3ccc4c(c3)OCCO4)cc2)CC1	none
Cc1ccc(-c2csc3ncnc(Sc4nnc(CN5CCCCCC5=O)o4)c23)cc1	Fibroblast inh 31, Ecoli tolC 61, H69AR inhibit -0.2, Jurkat viability 71
Cc1ccccc1C(=O)NCc1ccncc1	none
O=C(CCCc1nc(-c2ccccc2Cl)no1)NC1CCCCC1	none
CC(C)Cn1c(=O)c(C(=O)Nc2ccncc2)c(O)c2ccccc21	Ecoli tolC 96, H69AR inhibit 9.8 (no result: E coli WT exp)
CN(C)/N=C/C=C1\CC/C(=C\c2ccc(Br)cc2)C1=O	H69AR inhibit 24.1 (no result: Ecoli tolC, Jurkat viability)
Cc1cc(NC2CCCCC2)nc(-c2ccccc2O)n1	H69AR inhibit 38 (no result: Ecoli tolC, Jurkat viability)
CC(C)c1nnc(NC(=O)CCS(=O)(=O)c2nc(-c3cccs3)cc(C(F)(F)F)n2)s1	H69AR inhibit 1.1, HUVEC prolif 384 16
CCN(CC)CCN(Cc1cc2cc3c(cc2[nH]c1=O)OCCO3)C(=O)NC1CCCCC1	H69AR inhibit 34.6
Cc1csc2ncc(C(=O)Nc3ccon3)c(=O)n12	none
COc1ccc(C(=O)Oc2cccnc2)cc1OC	none
FC(F)Sc1ccc(NC(=S)NC2CCCCC2)cc1	H69AR inhibit 18 (no result: Ecoli tolC, Jurkat viability)
COC(=O)C1=C(Nc2ccc(C)cc2)C=C(C)C(C(=O)OC)C1c1ccc(OC)cc1 (centres undefined)	H69AR inhibit 24 (no result: Ecoli tolC, Jurkat viability, E coli WT exp)
CCC(Sc1nnnn1-c1ccccc1)C(=O)Nc1nc2ccccc2s1 (centres undefined)	Ecoli tolC 74 (no result: Fibroblast inh, H69AR inhibit, Jurkat viability, HUVEC prolif 384)
Cc1cc(N2CCC(C)CC2)nc(SCC(=O)c2ccccc2)n1	H69AR inhibit 39.5 (no result: Ecoli tolC, Jurkat viability, E coli WT exp)
O=C(NCc1ccncc1)c1ccc(Br)o1	none (no result: Fibroblast inh)
Cc1ccc(C(=O)NNC(=S)NC(=O)c2ccc(Cl)cc2)cc1	none (no result: Fibroblast inh, Ecoli tolC, H69AR inhibit, Jurkat viability, HUVEC prolif 384)
c1ccc(CN2CCN(c3nc(-c4ccccn4)nc4ccccc34)CC2)cc1	Fibroblast inh 45, H69AR inhibit 3.2, HUVEC prolif 384 14 (no result: Jurkat viability)
CCC(Sc1nnnn1-c1ccccc1)C(=O)NC(C)c1ccccc1 (centres undefined)	none
CCN(CC(=O)NC1CCCCC1)S(=O)(=O)c1ccc(Cl)cc1	none
CCCCn1c(CN2CCN(c3cccc(Cl)c3)CC2)nc2c1c(=O)[nH]c(=O)n2C	Fibroblast inh 49, H69AR inhibit 19, Jurkat viability 80 (no result: E coli WT exp)
Cc1cc(/C=N/n2cnnc2)c(C)n1-c1ccc(OCc2ccc(Cl)cc2Cl)cc1	H69AR inhibit 5.8, HUVEC prolif 384 2.6 (no result: Ecoli tolC, Jurkat viability)
CC(=O)[C@@]1(O)CC[C@H]2[C@@H]3CCC4=CC(=O)CC[C@]4(C)[C@H]3CC[C@@]21C	none (no result: Ecoli tolC, Jurkat viability, E coli WT exp)
CCCOC(=O)CSC1=C(C#N)C(c2ccc3c(c2)OCO3)CC(=O)N1 (centres undefined)	H69AR inhibit 23 (no result: Jurkat viability)
COC(=O)Nc1ccc(S(=O)(=O)N2c3ccccc3CCC2C)cc1 (centres undefined)	Fibroblast inh 49, H69AR inhibit 16, Jurkat viability 92
CCC(Sc1nc2cc3c(cc2c(=O)n1Cc1ccco1)OCO3)C(=O)NCCOC (centres undefined)	none (no result: Ecoli tolC, Jurkat viability)
CCn1cc(/C=C(/C#N)S(=O)(=O)c2ccccc2)cn1	none
